Converted amounts (≈) assume the structure as drawn.
Columns and labels:
Staphylococcus vitulinus [1] = assay: Antibacterial activity against methicillin-resistant mecA-positive Staphylococcus vitulinus SVMP03 by agar dilution method; assay type: functional; conditions: Mammaliicoccus vitulinus
Procedure, shortened: (§1)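 MIC by agar dilution on Mueller-Hinton agar per CLSI guidance; resistance judged against CLSI breakpoints. Strains were animal or food isolates (type strains for S. sciuri subspecies), typed by hsp60 and/or sodA sequencing; mecA homologue carriage checked by PCR with degenerate primers. Agents tested: oxacillin, ampicillin, ceftizoxime, ceftriaxone, cefoxitin.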

Staphylococcus vitulinus [2] = assay: Antibacterial activity against methicillin-resistant mecA-positive Staphylococcus vitulinus SVMP04 by agar dilution method; assay type: functional; conditions: Mammaliicoccus vitulinus; procedure, shortened: as §1
Staphylococcus vitulinus [3] = assay: Antibacterial activity against methicillin-resistant mecA-positive Staphylococcus vitulinus SVMP05 by agar dilution method; assay type: functional; conditions: Mammaliicoccus vitulinus; procedure, shortened: as §1
Staphylococcus vitulinus [4] = assay: Antibacterial activity against methicillin-resistant mecA-positive Staphylococcus vitulinus SVMP06 by agar dilution method; assay type: functional; conditions: Mammaliicoccus vitulinus; procedure, shortened: as §1
Staphylococcus vitulinus [5] = assay: Antibacterial activity against mecA-negative Staphylococcus vitulinus SVMN01 (ATCC 51145T) by agar dilution method; assay type: functional; conditions: Mammaliicoccus vitulinus
Procedure, shortened: (§2)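 MIC by agar dilution on Mueller-Hinton agar following CLSI guidelines. Resistance was assigned using CLSI breakpoints. Agents tested were oxacillin, ampicillin, ceftizoxime, ceftriaxone and cefoxitin. Strains were from animal or food sources and identified by hsp60 and/or sodA sequencing. mecA absence was assessed by PCR with degenerate primers for mecA and its homologues.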

Staphylococcus vitulinus [6] = assay: Antibacterial activity against mecA-negative Staphylococcus vitulinus SVMN02 by agar dilution method; assay type: functional; conditions: Mammaliicoccus vitulinus; procedure, shortened: as §1
Staphylococcus vitulinus [7] = assay: Antibacterial activity against mecA-negative Staphylococcus vitulinus SVMN03 by agar dilution method; assay type: functional; conditions: Mammaliicoccus vitulinus; procedure, shortened: as §2
Staphylococcus vitulinus [8] = assay: Antibacterial activity against mecA-negative Staphylococcus vitulinus SVMN04 by agar dilution method; assay type: functional; conditions: Mammaliicoccus vitulinus; procedure, shortened: as §1
Staphylococcus vitulinus [9] = assay: Antibacterial activity against mecA-negative Staphylococcus vitulinus SVMN05 by agar dilution method; assay type: functional; conditions: Mammaliicoccus vitulinus; procedure, shortened: as §1
Staphylococcus vitulinus [10] = assay: Antibacterial activity against mecA-negative Staphylococcus vitulinus SVMN06 by agar dilution method; assay type: functional; conditions: Mammaliicoccus vitulinus; procedure, shortened: as §1
Staphylococcus vitulinus [11] = assay: Antibacterial activity against mecA-negative Staphylococcus vitulinus SVMN07 by agar dilution method; assay type: functional; conditions: Mammaliicoccus vitulinus; procedure, shortened: as §1
Staphylococcus vitulinus [12] = assay: Antibacterial activity against mecA-negative Staphylococcus vitulinus SVMN08 by agar dilution method; assay type: functional; conditions: Mammaliicoccus vitulinus; procedure, shortened: as §2
Staphylococcus vitulinus [13] = assay: Antibacterial activity against mecA-negative Staphylococcus vitulinus SVMN09 by agar dilution method; assay type: functional; conditions: Mammaliicoccus vitulinus; procedure, shortened: as §1
Staphylococcus vitulinus [14] = assay: Antibacterial activity against mecA-negative Staphylococcus vitulinus SVMN10 by agar dilution method; assay type: functional; conditions: Mammaliicoccus vitulinus; procedure, shortened: as §2
Staphylococcus vitulinus [15] = assay: Antibacterial activity against mecA-negative Staphylococcus vitulinus SVMN11 by agar dilution method; assay type: functional; conditions: Mammaliicoccus vitulinus; procedure, shortened: as §1
Staphylococcus vitulinus [16] = assay: Antibacterial activity against mecA-negative Staphylococcus vitulinus SVMN12 by agar dilution method; assay type: functional; conditions: Mammaliicoccus vitulinus; procedure, shortened: as §1
Staphylococcus vitulinus [17] = assay: Antibacterial activity against mecA-negative Staphylococcus vitulinus SVMN13 by agar dilution method; assay type: functional; conditions: Mammaliicoccus vitulinus; procedure, shortened: as §2
Staphylococcus vitulinus [18] = assay: Antibacterial activity against mecA-negative Staphylococcus vitulinus SVMN14 by agar dilution method; assay type: functional; conditions: Mammaliicoccus vitulinus; procedure, shortened: as §1
Mammaliicoccus lentus = assay: Antibacterial activity against mecA-negative Staphylococcus lentus ATCC 29070T by agar dilution method; assay type: functional; procedure, shortened: as §2
[19] = system: Staphylococcus fleurettii; assay: Antibacterial activity against methicillin-resistant mecA-positive Staphylococcus fleurettii SFMP01(CCUG 43834T) by agar dilution method; assay type: functional; conditions: Mammaliicoccus fleurettii; procedure, shortened: as §1
[20] = system: Staphylococcus fleurettii; assay: Antibacterial activity against methicillin-resistant mecA-positive Staphylococcus fleurettii SFMP02 by agar dilution method; assay type: functional; conditions: Mammaliicoccus fleurettii; procedure, shortened: as §1
[21] = system: Staphylococcus fleurettii; assay: Antibacterial activity against methicillin-resistant mecA-positive Staphylococcus fleurettii SFMP03 by agar dilution method; assay type: functional; conditions: Mammaliicoccus fleurettii; procedure, shortened: as §1
[22] = system: Staphylococcus fleurettii; assay: Antibacterial activity against methicillin-resistant mecA-positive Staphylococcus fleurettii SFMP04 by agar dilution method; assay type: functional; conditions: Mammaliicoccus fleurettii; procedure, shortened: as §1
[23] = system: Staphylococcus fleurettii; assay: Antibacterial activity against methicillin-resistant mecA-positive Staphylococcus fleurettii SFMP05 by agar dilution method; assay type: functional; conditions: Mammaliicoccus fleurettii; procedure, shortened: as §1
[24] = system: Staphylococcus fleurettii; assay: Antibacterial activity against methicillin-resistant mecA-positive Staphylococcus fleurettii SFMP06 by agar dilution method; assay type: functional; conditions: Mammaliicoccus fleurettii; procedure, shortened: as §1
[25] = system: Staphylococcus fleurettii; assay: Antibacterial activity against methicillin-resistant mecA-positive Staphylococcus fleurettii SFMP07 by agar dilution method; assay type: functional; conditions: Mammaliicoccus fleurettii; procedure, shortened: as §1
[26] = system: Staphylococcus fleurettii; assay: Antibacterial activity against methicillin-resistant mecA-positive Staphylococcus fleurettii SFMP08 by agar dilution method; assay type: functional; conditions: Mammaliicoccus fleurettii; procedure, shortened: as §1
[27] = system: Staphylococcus fleurettii; assay: Antibacterial activity against mecA-negative Staphylococcus fleurettii SFMN01 by agar dilution method; assay type: functional; conditions: Mammaliicoccus fleurettii; procedure, shortened: as §2
[28] = system: Staphylococcus fleurettii; assay: Antibacterial activity against mecA-negative Staphylococcus fleurettii SFMN02 by agar dilution method; assay type: functional; conditions: Mammaliicoccus fleurettii; procedure, shortened: as §2
[29] = Antibacterial activity against methicillin-resistant mecA-positive Staphylococcus sciuri subsp. sciuri ATCC 29062T by agar dilution method; assay type: functional; conditions: Mammaliicoccus sciuri; procedure, shortened: as §1
[30] = Antibacterial activity against methicillin-resistant mecA-positive Staphylococcus sciuri subsp. rodentium ATCC 700061T by agar dilution method; assay type: functional; conditions: Mammaliicoccus sciuri; procedure, shortened: as §1
Staphylococcus vitulinus [31] = assay: Antibacterial activity against methicillin-resistant mecA-positive Staphylococcus vitulinus SVMP01 by agar dilution method; assay type: functional; conditions: Mammaliicoccus vitulinus; procedure, shortened: as §1
Staphylococcus vitulinus [32] = assay: Antibacterial activity against methicillin-resistant mecA-positive Staphylococcus vitulinus SVMP02 by agar dilution method; assay type: functional; conditions: Mammaliicoccus vitulinus; procedure, shortened: as §1
[33] = Antibacterial activity against mecA-positive Staphylococcus sciuri subsp. carnaticus ATCC 700058T by agar dilution method; conditions: Mammaliicoccus sciuri

Cc1onc(-c2ccccc2)c1C(=O)N[C@@H]1C(=O)N2[C@@H]1SC(C)(C)[C@@H]2C(=O)O [OXACILLIN]
MIC (Staphylococcus vitulinus [1]): 0.5 µg/mL (≈ 1.25 µM)
MIC (Staphylococcus vitulinus [2]): 0.5 µg/mL (≈ 1.25 µM)
MIC (Staphylococcus vitulinus [3]): 0.5 µg/mL (≈ 1.25 µM)
MIC (Staphylococcus vitulinus [4]): 0.5 µg/mL (≈ 1.25 µM)
MIC (Staphylococcus vitulinus [5]): 0.5 µg/mL (≈ 1.25 µM)
MIC (Staphylococcus vitulinus [6]): 0.5 µg/mL (≈ 1.25 µM)
MIC (Staphylococcus vitulinus [7]): 0.5 µg/mL (≈ 1.25 µM)
MIC (Staphylococcus vitulinus [8]): 0.5 µg/mL (≈ 1.25 µM)
MIC (Staphylococcus vitulinus [9]): 0.25 µg/mL (≈ 0.623 µM)
MIC (Staphylococcus vitulinus [10]): 0.5 µg/mL (≈ 1.25 µM)
MIC (Staphylococcus vitulinus [11]): 0.5 µg/mL (≈ 1.25 µM)
MIC (Staphylococcus vitulinus [12]): 0.5 µg/mL (≈ 1.25 µM)
MIC (Staphylococcus vitulinus [13]): 0.5 µg/mL (≈ 1.25 µM)
MIC (Staphylococcus vitulinus [14]): 0.5 µg/mL (≈ 1.25 µM)
MIC (Staphylococcus vitulinus [15]): 0.5 µg/mL (≈ 1.25 µM)
MIC (Staphylococcus vitulinus [16]): 0.5 µg/mL (≈ 1.25 µM)
MIC (Staphylococcus vitulinus [17]): 0.5 µg/mL (≈ 1.25 µM)
MIC (Staphylococcus vitulinus [18]): 0.5 µg/mL (≈ 1.25 µM)
MIC (Mammaliicoccus lentus): 0.5 µg/mL (≈ 1.25 µM)
MIC [19]: 64 µg/mL (≈ 159 µM)
MIC [20]: 8 µg/mL (≈ 19.9 µM)
MIC [21]: 128 µg/mL (≈ 319 µM)
MIC [22]: 128 µg/mL (≈ 319 µM)
MIC [23]: 32 µg/mL (≈ 79.7 µM)
MIC [24]: 64 µg/mL (≈ 159 µM)
MIC [25]: 8 µg/mL (≈ 19.9 µM)
MIC [26]: 64 µg/mL (≈ 159 µM)
MIC [27]: 0.5 µg/mL (≈ 1.25 µM)
MIC [28]: 0.5 µg/mL (≈ 1.25 µM)
MIC [29]: 0.5 µg/mL (≈ 1.25 µM)
MIC [30]: 0.5 µg/mL (≈ 1.25 µM)
MIC (Staphylococcus vitulinus [31]): 0.5 µg/mL (≈ 1.25 µM)
MIC (Staphylococcus vitulinus [32]): 0.5 µg/mL (≈ 1.25 µM)
MIC [33]: 1 µg/mL (≈ 2.49 µM)

Source: ChEMBL document CHEMBL1687776, “Origin and molecular evolution of the determinant of methicillin resistance in staphylococci” (2010)
